This passage reports inhibition results from ChEMBL document CHEMBL3259629, “Discovery and optimization of piperidyl-1,2,3-triazole ureas as potent, selective, and in vivo-active inhibitors of α/β-hydrolase domain containing 6 (ABHD6)” (J Med Chem, 2013).

Activity calls are given as the source filed them. The rule behind the calls is not given here.

For assay [1], the target named is T1, Monoacylglycerol lipase ABHD6 (Mus musculus) (UniProt Q8R2Y0).
T1 sequence (whole entry): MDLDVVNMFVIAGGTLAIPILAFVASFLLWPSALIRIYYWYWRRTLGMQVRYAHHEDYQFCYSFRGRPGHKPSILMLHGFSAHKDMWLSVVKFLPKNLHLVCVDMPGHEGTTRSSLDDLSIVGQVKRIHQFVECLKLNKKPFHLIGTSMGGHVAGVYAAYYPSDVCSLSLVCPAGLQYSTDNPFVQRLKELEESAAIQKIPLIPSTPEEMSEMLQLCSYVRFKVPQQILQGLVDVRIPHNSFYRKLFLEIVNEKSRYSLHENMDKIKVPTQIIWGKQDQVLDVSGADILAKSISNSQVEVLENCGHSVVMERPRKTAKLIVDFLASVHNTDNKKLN
Nature of the assay: Inhibition of ABHD6 in FP-rhodamine-labelled mouse brain membrane at 10 nM preincubated for 30 mins followed by FP-rhodamine labelling measured after 30 mins by gel-based competitive ABPP assay. Format: tissue-based. The procedure, abridged:
(§1)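 Mouse brain membrane proteome (1 mg/mL) preincubated with compound for 30 min at 37 °C, then labelled with FP-rhodamine or HT-01 (1 μM final) for 30 min at 37 °C. Quenched in SDS loading buffer, run on 10% SDS-PAGE and scanned for in-gel fluorescence. Bands assigned by gel migration.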

In assay [2] the target is T2, Fatty-acid amide hydrolase 1 (Mus musculus) (UniProt O08914).
T2 sequence (whole entry): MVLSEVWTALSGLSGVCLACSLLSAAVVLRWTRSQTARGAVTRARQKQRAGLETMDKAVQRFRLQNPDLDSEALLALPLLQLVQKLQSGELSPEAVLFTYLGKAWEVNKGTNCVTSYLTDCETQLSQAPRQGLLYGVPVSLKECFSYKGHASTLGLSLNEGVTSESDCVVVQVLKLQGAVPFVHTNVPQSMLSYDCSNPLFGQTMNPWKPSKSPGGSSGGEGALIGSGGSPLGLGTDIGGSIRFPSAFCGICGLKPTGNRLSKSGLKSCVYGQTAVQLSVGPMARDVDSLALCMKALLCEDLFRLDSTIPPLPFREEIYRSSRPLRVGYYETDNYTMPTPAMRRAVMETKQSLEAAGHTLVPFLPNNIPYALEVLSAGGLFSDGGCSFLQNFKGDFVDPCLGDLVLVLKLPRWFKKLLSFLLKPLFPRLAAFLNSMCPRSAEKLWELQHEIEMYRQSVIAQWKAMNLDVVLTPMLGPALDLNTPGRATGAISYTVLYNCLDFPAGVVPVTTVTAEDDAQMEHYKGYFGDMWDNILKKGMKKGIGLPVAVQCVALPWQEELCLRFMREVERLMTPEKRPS
As to the kind of experiment: Inhibition of mouse brain FAAH at 10 uM after 30 mins by FP-rhodamine ABPP-based SDS-PAGE analysis relative to control.

Assay [3] has as its target T3, Diacylglycerol lipase-beta (Mus musculus) (UniProt Q91WC9).
T3 sequence (whole entry): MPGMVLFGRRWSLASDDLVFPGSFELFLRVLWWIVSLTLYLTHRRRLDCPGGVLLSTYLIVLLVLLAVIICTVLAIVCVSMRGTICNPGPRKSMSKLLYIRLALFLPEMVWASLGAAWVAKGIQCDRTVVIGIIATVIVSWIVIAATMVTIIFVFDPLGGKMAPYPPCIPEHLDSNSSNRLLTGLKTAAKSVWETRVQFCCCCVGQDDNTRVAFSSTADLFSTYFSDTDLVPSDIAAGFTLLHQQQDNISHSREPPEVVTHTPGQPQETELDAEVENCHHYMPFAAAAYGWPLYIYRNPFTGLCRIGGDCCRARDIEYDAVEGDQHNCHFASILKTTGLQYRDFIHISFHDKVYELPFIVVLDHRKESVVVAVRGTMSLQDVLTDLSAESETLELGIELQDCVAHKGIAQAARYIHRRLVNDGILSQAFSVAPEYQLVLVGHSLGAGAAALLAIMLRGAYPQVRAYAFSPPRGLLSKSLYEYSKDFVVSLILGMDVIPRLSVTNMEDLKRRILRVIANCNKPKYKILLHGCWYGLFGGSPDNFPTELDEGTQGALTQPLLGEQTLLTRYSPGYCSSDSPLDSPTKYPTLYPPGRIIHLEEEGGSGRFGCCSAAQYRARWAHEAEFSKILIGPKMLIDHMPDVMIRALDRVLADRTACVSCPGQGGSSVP
As to the kind of experiment: Inhibition of FP-rhodamine-labelled recombinant mouse DAGLbeta expressed in HEK293T cells at 1 uM preincubated for 30 mins followed by FP-rhodamine labelling measured after 30 mins by gel-based competitive ABPP assay. In kind it is cell-based. To be noted: HEK-293T. In outline: (§2)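 Mouse DAGLβ transiently overexpressed in HEK293T. Lysate diluted to 0.3 mg/mL in 50 mM HEPES pH 7.2, 100 mM NaCl, 5 mM CaCl₂, 0.1% Triton X-100, 10% DMSO. Compound preincubated 30 min at 37 °C, then 1 μM probe for 30 min at 37 °C, SDS-PAGE and in-gel fluorescence.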

For assay [4], the target named is T1, Monoacylglycerol lipase ABHD6 (Mus musculus). Nature of the assay: Inhibition of ABHD6 in FP-rhodamine-labelled mouse brain membrane at 1 nM preincubated for 30 mins followed by FP-rhodamine labelling measured after 30 mins by gel-based competitive ABPP assay. In kind it is tissue-based. The procedure, abridged:
as §1

Assay [5] has as its target Acyl-protein thioesterase 2 (Mus musculus) (UniProt Q9WTL7). Nature of the assay: Inhibition of FP-rhodamine-labelled recombinant mouse LYPLA2 at 10 uM preincubated for 30 mins followed by FP-rhodamine labelling measured after 30 mins by gel-based competitive ABPP assay.
In assay [6] the target is Acyl-protein thioesterase 1 (Mus musculus) (UniProt P97823). Nature of the assay: Inhibition of FP-rhodamine-labelled recombinant mouse LYPLA1 at 10 uM preincubated for 30 mins followed by FP-rhodamine labelling measured after 30 mins by gel-based competitive ABPP assay.
Assay [7] concerns the target T1, Monoacylglycerol lipase ABHD6 (Mus musculus). Nature of the assay: Inhibition of ABHD6 in FP-rhodamine-labelled mouse brain membrane at 0.01 uM after 30 mins preincubated for 30 mins followed by HT-01 labelling measured after 30 mins by gel-based competitive ABPP assay. Format: tissue-based. In outline:
as §1

Assay [8] deals with T4, Monoglyceride lipase (Mus musculus) (UniProt O35678).
T4 sequence (whole entry): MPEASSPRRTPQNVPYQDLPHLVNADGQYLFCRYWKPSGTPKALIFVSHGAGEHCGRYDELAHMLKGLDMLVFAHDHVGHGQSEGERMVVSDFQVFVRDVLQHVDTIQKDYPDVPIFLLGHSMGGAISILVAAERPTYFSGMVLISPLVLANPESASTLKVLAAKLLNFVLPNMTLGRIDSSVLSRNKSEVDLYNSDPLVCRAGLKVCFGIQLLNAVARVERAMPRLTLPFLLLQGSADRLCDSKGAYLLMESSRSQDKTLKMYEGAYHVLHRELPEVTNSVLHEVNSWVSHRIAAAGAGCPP
As to the kind of experiment: Inhibition of MGLL in FP-rhodamine-labelled mouse brain membrane at 10 uM after 30 mins preincubated for 30 mins followed by HT-01 labelling measured after 30 mins by gel-based competitive ABPP assay. In kind it is tissue-based. In outline: as §1

Assay [9] addresses T3, Diacylglycerol lipase-beta (Mus musculus). Nature of the assay: Inhibition of FP-rhodamine-labelled recombinant mouse DAGLbeta expressed in HEK293T cells at 10 uM preincubated for 30 mins followed by FP-rhodamine labelling measured after 30 mins by gel-based competitive ABPP assay. Format: cell-based. To be noted: HEK-293T. In outline:
as §2

Assay [10] has the same target. As to the kind of experiment: Inhibition of FP-rhodamine-labelled recombinant mouse DAGLbeta expressed in HEK293T cells at 100 nM preincubated for 30 mins followed by FP-rhodamine labelling measured after 30 mins by gel-based competitive ABPP assay. In kind it is cell-based. To be noted: HEK-293T. The procedure, abridged:
as §2

In assay [11] the target is T4, Monoglyceride lipase (Mus musculus). Nature of the assay: Inhibition of mouse brain MGLL at 10 uM after 30 mins by FP-rhodamine ABPP-based mass spectrometry relative to control.
For assay [12], the target named is T2, Fatty-acid amide hydrolase 1 (Mus musculus). Nature of the assay: Inhibition of FAAH in FP-rhodamine-labelled mouse brain membrane at 0.4 to 10 uM preincubated for 30 mins followed by FP-rhodamine labelling measured after 30 mins by gel-based competitive ABPP assay. In kind it is tissue-based. In outline: as §1
The target of assay [13] is T1, Monoacylglycerol lipase ABHD6 (Mus musculus). As to the kind of experiment: Inhibition of ABHD6 in HT-01-labelled mouse Neuro2a cell membrane at 0.003 to 0.6 uM preincubated for 30 mins followed by HT-01 labelling measured after 30 mins by gel-based competitive ABPP assay. The procedure, abridged:
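Neuro2A membrane proteome (1 mg/mL) preincubated with compound for 30 min at 37 °C, then labelled with HT-01 (1 μM, 30 min, 37 °C). SDS-PAGE and in-gel fluorescence scanning, with activity taken from integrated band intensity.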

The target is the same in assay [14]. As to the kind of experiment: Inhibition of ABHD6 in FP-rhodamine-labelled mouse brain membrane at 10 to 0.0032 uM preincubated for 30 mins followed by FP-rhodamine labelling measured after 30 mins by gel-based competitive ABPP assay. Format: tissue-based. The procedure, abridged: as §1
The target is the same in assay [15]. Nature of the assay: Inhibition of ABHD6 in azide-rhodamine-labelled mouse Neuro2a cell membrane at 0.01 to 0.6 uM preincubated for 1 hr followed by azide-rhodamine labelling by SDS-PAGE-based in-gel fluorescence scanning assay. The procedure, abridged:
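Live Neuro2A cells (DMEM, 10% FBS) treated with compound for 1 hr at 37 °C, then lysed. The membrane proteome was conjugated to azide-rhodamine by click chemistry, resolved by SDS-PAGE and scanned for in-gel fluorescence.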

Acyl-protein thioesterase 1 (Mus musculus), sequence (P97823 whole entry): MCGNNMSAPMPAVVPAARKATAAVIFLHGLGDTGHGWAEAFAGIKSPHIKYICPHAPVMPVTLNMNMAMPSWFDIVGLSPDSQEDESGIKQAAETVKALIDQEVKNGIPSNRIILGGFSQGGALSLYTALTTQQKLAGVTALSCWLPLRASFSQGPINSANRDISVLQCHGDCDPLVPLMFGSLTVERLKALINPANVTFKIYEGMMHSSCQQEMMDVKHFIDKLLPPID
Acyl-protein thioesterase 2 (Mus musculus), sequence (Q9WTL7 whole entry): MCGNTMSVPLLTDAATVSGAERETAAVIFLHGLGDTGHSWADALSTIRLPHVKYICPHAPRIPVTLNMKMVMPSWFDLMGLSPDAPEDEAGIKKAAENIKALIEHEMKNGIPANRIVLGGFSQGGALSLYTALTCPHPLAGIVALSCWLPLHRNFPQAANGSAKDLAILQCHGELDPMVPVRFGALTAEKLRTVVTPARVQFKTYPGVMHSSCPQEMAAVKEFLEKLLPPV

In general, inhibition refers to the drop in the measured response relative to a control, in per cent. On to `O=C(O)c1cccc(-c2ccc(-c3cn(C(=O)N4CCCCC4CCc4ccccc4)nn3)cc2)c1` (racemic), for which the inhibition in [1] turned out to be 94%; in assay [3], 4%; in [4] it was 33%. Further, the inhibition result in assay [2] is “Active”.

With `NC(=O)c1ccc(-c2ccc(-c3cn(C(=O)N4CCCCC4c4ccccc4)nn3)cc2)cc1` (racemic), the inhibition in assay [1] is 27%; in assay [3], 0%; in assay [4], 17%. The inhibition entry in [2], in [5] and in assay [6] was “Active” each time.

In the case of `O=C(c1ccc(-c2ccc(-c3cn(C(=O)N4CCCCC4c4ccccc4)nn3)cc2)cc1)N1CCCCC1` (racemic), the inhibition in assay [1] amounted to 94%; in assay [3], 0%; in assay [4], 35%. Also, the inhibition result in assay [5] and in assay [6] was “Active” in each case.

`O=C(N1CCCCC1Cc1ccccc1)n1cc(-c2ccc(-c3cccc(CO)c3)cc2)nn1` (racemic): the inhibition entry in assay [7] and in [8] was “Active” in each case. In addition, the inhibition was found to be 91% in assay [1], 91% in [9] and 37% in assay [10].

Turning to `O=C(c1ccc(-c2ccc(-c3cn(C(=O)N4CCCCC4Cc4ccccc4)nn3)cc2)cc1)N1CCCCC1` (racemic), the inhibition entry in assay [7] and in assay [8] was “Active” in each case. Further, the inhibition in assay [1] was determined as 79%; in assay [9] it was 58%; in assay [10] it was 15%.

With `COc1ccccc1-c1ccc(-c2cn(C(=O)N3CCCCC3c3ccccc3)nn2)cc1` (racemic), the inhibition entry in [7], in assay [8], in [2] and in assay [11] was “Active” throughout. Also, the inhibition in assay [1] is 82%; in [9], 70%; in [10], 14%.

On to `COc1ccc(-c2ccc(-c3cn(C(=O)N4CCCCC4c4ccccc4)nn3)cc2)cc1` (racemic), for which the inhibition entry in assay [7], in assay [8] and in [2] was “Active” throughout. Also, the inhibition turned out to be 30% in assay [1], 0% in [9] and 0% in assay [10].

Regarding `COc1ccccc1-c1ccc(-c2cn(C(=O)N3CCCCC3Cc3ccccc3)nn2)cc1` (racemic), the inhibition entry in assay [7], in [8] and in assay [11] was “Active” each time. The inhibition in [1] turned out to be 89%; in assay [9] it was 100%; in assay [10] it was 66%.

Consider `O=C(N1CCCCC1c1ccccc1)n1cc(-c2ccc(-c3ccccc3CO)cc2)nn1` (racemic), for which the values for the inhibition in assay [1], in assay [3] and in assay [4] were 98%, 0% and 38%, respectively. The inhibition result in assay [2], in assay [5] and in assay [6] was “Active” each time.

As for `O=C(N1CCCCC1c1ccccc1)n1cc(-c2ccc(-c3ccc(CO)cc3)cc2)nn1` (racemic), the inhibition was 47% in assay [1], 0% in assay [3] and 18% in assay [4]. Also, the inhibition result in assay [2], in [5] and in [6] was “Active” throughout.

Take `C#CCOCCCc1ccc(C2CCCCN2C(=O)n2cc(-c3ccc(-c4ccc(OC)cc4)cc3)nn2)cc1` (racemic): the inhibition result in assay [12], in assay [13], in assay [14] and in assay [15] was “Active” in each case.
